Source: ChEMBL document CHEMBL1122426, “Radioiodine-labeled N,N-dimethyl-N'-(2-hydroxy-3-alkyl-5-iodobenzyl)-1,3-propanediamines for brain perfusion imaging” (J Med Chem, 1983)

Assays:
[1] = system: Rattus norvegicus; test: Biodistribution of I-125 labeled compound in rat brain, 1 hr after intravenous injection. value expressed in average % dose per organ; value may range from 1.71 to 2.54; type: ADME, organism-based; conditions: in vivo
[2] = Biodistribution of [125I]- compound in a monkey brain. 1 hr after intravenous injection. the value expressed in %dose/gram; conditions: simiiformes, in vivo
[3] = system: Rattus norvegicus; test: Biodistribution of I-125 labeled compound in rat heart, 1 hr after intravenous injection. value expressed in average % dose per organ; value may range from 0.97 to 1.26; type: ADME, organism-based; conditions: in vivo
[4] = species: Rattus norvegicus; test: Effect of specific activity of compound on biodistribution in rats heart 1 hr after injection at the dose of 2.5 mg value expressed in average % dose per organ; value may range from 0.34 to 0.42; type: ADME, organism-based; conditions: in vivo
In short: (§1)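 Rats received an intravenous injection of the I-125 labeled diamine with added unlabeled carrier (6.25, 2.5, 0.25 or 0.025 mg per dose). At 1 h, organs were counted. Percent dose per organ came from comparing tissue radioactivity with diluted aliquots of the injected dose. Values are the average and range of 3 rats. Brain/blood ratio was taken from % dose per gram, calculated using mean organ weights (brain 1.65 g; blood 18 g).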

[5] = species: Rattus norvegicus; test: Effect of specific activity of compound on biodistribution in rats thyroid after injection at the dose of 0.025 mg value expressed in average % dose per organ; value may range from 0.15 to 0.17; type: ADME, organism-based, Thyroid gland; conditions: in vivo; in short: as §1
[6] = species: Rattus norvegicus; test: Effect of specific activity of compound on biodistribution in rats muscle 1 hr after injection at the dose of 2.5 mg value expressed in average % dose per organ; value may range from 12.7 to 18.3; type: ADME, organism-based, Muscle tissue; conditions: in vivo; in short: as §1
[7] = Biodistribution of [125I]- compound in a monkey muscle. 1 hr after intravenous injection. the value expressed in%dose/organ; conditions: simiiformes, in vivo
[8] = system: Rattus norvegicus; test: Biodistribution of I-125 labeled compound in rat brain to blood ratio, 2 min after intravenous injection, value expressed in % dose per gram ratio; type: ADME, organism-based
In short: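 Rats given I-125 diamine iv; tissue activity at 2 min or 1 h compared with diluted injected-dose aliquots. % dose per gram approximated as % dose per organ divided by mean organ weight (brain 1.65 g; blood 18 g). Ratio taken from the per-gram values.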

[9] = species: Rattus norvegicus; test: Effect of specific activity of compound on biodistribution in rats muscle after injection at the dose of 0.025 mg value expressed in average % dose per organ; value may range from 11.6 to 12.9; type: ADME, organism-based, Muscle tissue; conditions: in vivo; in short: as §1
[10] = system: Rattus norvegicus; test: Biodistribution of I-125 labeled compound in rat blood, 2 min after intravenous injection. value expressed in average % dose per organ; value may range from 2.42 to 2.84; type: ADME, organism-based; conditions: in vivo
[11] = species: Rattus norvegicus; test: Effect of specific activity of compound on biodistribution in rats brain to blood ratio 1 hr after injection at the dose of 6.25 mg value expressed in % dose per gram ratio; type: ADME, organism-based; in short: as §1

Average dose per organ [1]: 2.02%
Dose/g [2]: 0.0349%
Average dose per organ [3]: 1.11%
Average dose per organ [4]: 0.38%
Average dose per organ [5]: 0.16%
Average dose per organ [6]: 16.2%
Dose per organ [7]: 17.3%
Ratio [8]: 7.35%
Average dose per organ [9]: 12.2%
Average dose per organ [10]: 2.63%
Ratio [11]: 43%
Compound: Cc1cc(I)cc(CNCCCN(C)C)c1O
